Test results reported in ChEMBL document CHEMBL1140973, “New Pd(II) complexes of the synthesized 1-N-substituted thiosemicarbazones of 3-indole carboxaldehyde: characterization and antiamoebic assessment against E. histolytica” (Eur J Med Chem, 2008).

Experiments:
[1] = Safety index, IC50 for transformed human kidney epithelial cells to IC50 for Entamoeba histolytica HM1:IMSS
HEK293 (human) = assay: Cytotoxicity against human HEK293 cells after 44 hrs by MTT assay; conditions: HEK293, 44 h
Entamoeba histolytica = assay: Antiamoebic activity against Entamoeba histolytica HM1:IMSS after 72 hrs by microplate method; assay type: functional, organism-based
Summary of the method: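 E. histolytica HM1:IMSS trophozoites in a microplate assay. Samples in DMSO plus medium (1 mg/mL), diluted to 0.1 mg/mL, then twofold serial dilutions. Inoculum 1.7 × 10^4 amoebae/well (viability by trypan blue), N2-gassed, 37 °C for 72 h. Cells methanol-fixed, eosin-stained, dye released in 0.1 N NaOH, OD 490 nm. % inhibition vs untreated control against log dose; IC50 by linear regression.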

[2] = Safety index, IC50 for human […] to IC50 for Entamoeba histolytica HM1:IMSS; assay type: toxicity, cell-based; conditions: read-out: Ratio IC50
Summary of the method: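 Safety index = IC50 in human kidney epithelial cells (MTT, 44 h + 4 h) divided by IC50 against E. histolytica HM1:IMSS (microplate eosin assay, 72 h).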

Row | SMILES | IC50 (Entamoeba histolytica) | selectivity ratio [1] | IC50 (HEK293 (human)) | selectivity ratio [2]
1 | NC(=S)N/N=C\c1c[nH]c2ccccc12 | 11.5 µM | > 8.68 | > 100 µM | 
2 | CC(C)NC(=S)N/N=C\c1c[nH]c2ccccc12 | 7.64 µM | > 13.1 | > 100 µM | 
3 | CCCCNC(=S)N/N=C\c1c[nH]c2ccccc12 | 4.09 µM | > 24.4 | > 100 µM | 
4 | CC(C)CNC(=S)N/N=C\c1c[nH]c2ccccc12 | 5.76 µM | > 17.4 | > 100 µM | 
5 | Cc1ncc([N+](=O)[O-])n1CCO [METRONIDAZOLE] |  | > 55.2 | > 100 µM | 
6 | CN(Cc1ccccc1)C(=S)N/N=C\c1c[nH]c2ccccc12 | 2.46 µM | > 40.6 | > 100 µM | 

Further compounds by falling IC50 (Entamoeba histolytica), results first:

Row | IC50 (Entamoeba histolytica) | SMILES | selectivity ratio [1] | IC50 (HEK293 (human)) | selectivity ratio [2]
7 | 6.84 µM | CCCNC(=S)N/N=C\c1c[nH]c2ccccc12 | > 14.6 | > 100 µM | 
8 | 6.05 µM | Fc1ccc(NC(=S)N/N=C\c2c[nH]c3ccccc23)c(F)c1 |  |  | > 16.5
9 | 5.5 µM | CCCCN(C)C(=S)N/N=C\c1c[nH]c2ccccc12 | > 18.2 | > 100 µM | 
10 | 3.28 µM | S=C(NCc1ccccc1Cl)N/N=C\c1c[nH]c2ccccc12 | > 30.5 | > 100 µM | 
11 | 3.25 µM | Cc1ccc(NC(=S)N/N=C\c2c[nH]c3ccccc23)cc1 | > 30.8 | > 100 µM | 
12 | 2.58 µM | CCN(CC)C(=S)N/N=C\c1c[nH]c2ccccc12 | > 38.8 | > 100 µM | 
13 | 2.05 µM | Cc1ccccc1NC(=S)N/N=C\c1c[nH]c2ccccc12 | > 48.8 | > 100 µM | 
14 | 1.29 µM | Cc1cccc(NC(=S)N/N=C\c2c[nH]c3ccccc23)c1 | > 77.5 | > 100 µM | 
